For 37 sequences, folding enthalpy and Tm results are on record in the array DNA melting data of Ke et al. (doi:10.1101/2024.01.08.574731).

A short description of data set [1]: folding enthalpy; higher = less favourable; fluorescence melt of hairpins on a sequencing array, two-state fit. The following applies: sodium 0.088 M. The essentials: (§1)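 Melting temperature and folding enthalpy were obtained by bootstrapped two-state fitting. Fits used Cy3 fluorescence of library hairpins with annealed Cy3 and quencher oligos on a sequenced MiSeq flow cell, imaged in 50 mM Na-HEPES pH 8.0, 25 mM NaCl in 2.5 °C steps up to 60 °C and normalised to pre-quench Cy3 and control constructs. Four replicates were combined by inverse-variance weighting, and fitted temperatures were raised by 9.35 °C to match UV melts.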

Data set [2] is described as follows: melting temperature; fluorescence melt of hairpins on a sequencing array, two-state fit, raised by 9.35 °C to match UV melts. To be noted: sodium 0.088 M. The essentials: as §1

As to GAGGCCGAAAGGCTACTC ((((((....)))..))), the folding enthalpy in data set [1] was -48.9 kJ/mol. Moreover, in data set [2], the Tm was found to be 42.9 °C.
On to GAGGCCGAAAGGCTGCTC ((((((....)))..))), for which, in data set [1], the folding enthalpy is -50.5 kJ/mol. Further, the Tm in data set [2] is 45.9 °C.
Consider GAGGCCGGAAACGACCTC ((((.((....)).)))), for which the folding enthalpy in data set [1] was -188 kJ/mol. In addition, in data set [2], the Tm stood at 52.9 °C.
As to GAGGCGGGAAACCACCTC ((((.((....)).)))), the folding enthalpy in data set [1] is -154 kJ/mol. Further, in data set [2], the Tm was 49.1 °C.
In the case of GAGGCGGGAAACCGCCCC (.(((((....))))).), the folding enthalpy in data set [1] is -29.7 kJ/mol. For the same sequence, the Tm in data set [2] was 46.4 °C.
On to GAGGCTGCGAAAGCACTC (((..(((....)))))), for which the folding enthalpy in data set [1] is -46.9 kJ/mol. The Tm in data set [2] turned out to be 34.3 °C.
Turning to GAGGGACCGAAAGGTCTC (((..(((....)))))), in data set [1], the folding enthalpy is -48.6 kJ/mol. Moreover, in data set [2], the Tm turned out to be 38.3 °C.
The corresponding values for GAGGGACGAAAGTCGCTC (((.(((....))).))) are -144 kJ/mol and 65.6 °C.
The corresponding values for GAGGGAGAAATCCCTC ((((((....)))))) are -150 kJ/mol and 53.8 °C.
Consider GAGGGCGAAAGCCACCTC ((((((....)))..))), for which, in data set [1], the folding enthalpy was -46 kJ/mol. In addition, the Tm in data set [2] was found to be 38.1 °C.
Turning to GAGGGCGAAAGCCGGCTC ((((((....)))..))), the folding enthalpy in data set [1] is -50.7 kJ/mol. For the same sequence, in data set [2], the Tm was 51 °C.
The corresponding values for GAGGGCGGAAACACCCTC (((((.(....).))))) are -141 kJ/mol and 49.6 °C.
Regarding GAGGGGACGAAAGTCCTC (((..(((....)))))), in data set [1], the folding enthalpy is -37 kJ/mol. Also, the Tm in data set [2] was determined as 41.2 °C.
In the case of GAGGGGCCGAAAGGCCTC (((..(((....)))))), the folding enthalpy in data set [1] is -31 kJ/mol. In data set [2], the Tm stood at 46.4 °C.
For GAGGGGGGAAACCTCCTC ((((.((....)).)))), the folding enthalpy in data set [1] is -141 kJ/mol. In addition, the Tm in data set [2] was determined as 51.4 °C.
Regarding GAGGGTCCGAAAGGACTC (((..(((....)))))), in data set [1], the folding enthalpy is -39.8 kJ/mol. Also, in data set [2], the Tm stood at 41.3 °C.
Regarding GAGGGTGGAAACGCCTTC ((.((.(....).)).)), in data set [1], the folding enthalpy was -108 kJ/mol. For the same sequence, in data set [2], the Tm came out at 34.1 °C.
On to GAGGGTGGAAACGCTCTC (((.(.(....).).))), for which the folding enthalpy in data set [1] is -84.9 kJ/mol. The Tm in data set [2] stood at 49.4 °C.
The matching figures for GAGGTACGAAAGTAACTC (((.(((....))).))): -162 kJ/mol and 54.1 °C.
Take GAGGTAGGAAACTGCCTC ((((.((....)).)))): the folding enthalpy in data set [1] is -155 kJ/mol. The Tm in data set [2] stood at 49.9 °C.
The corresponding values for GAGGTCCGAAAGGAACTC (((.(((....))).))) are -170 kJ/mol and 61.5 °C.
The matching figures for GAGGTCGGAAACAACCTC (((((.(....).))))): -121 kJ/mol and 41.2 °C.
The corresponding values for GAGGTCGGAAACGGTCTC (((..((....))..))) are -97.9 kJ/mol and 39.6 °C.
GAGGTGCGAAAGCAACTC (((.(((....))).))): in data set [1], the folding enthalpy is -109 kJ/mol. In data set [2], the Tm is 66.5 °C.
Take GAGGTTGAAAAACCTC ((((((....)))))): the folding enthalpy in data set [1] is -136 kJ/mol. Further, the Tm in data set [2] was 58.2 °C.
Turning to GAGGTTGGAAACAACCTC (((((((....))))))), the folding enthalpy in data set [1] was -181 kJ/mol. Besides, in data set [2], the Tm was found to be 65.8 °C.
Consider GAGGTTGGAAACAGCCTC ((((.((....)).)))), for which, in data set [1], the folding enthalpy was -136 kJ/mol. Also, the Tm in data set [2] is 50.1 °C.
The corresponding values for GAGGTTGGAAACAGCTTC ((.(.((....)).).)) are -151 kJ/mol and 39.9 °C.
GAGGTTGGAAACGATCTC (((.(.(....).).))): the folding enthalpy in data set [1] was -72.3 kJ/mol. In addition, in data set [2], the Tm was determined as 29.5 °C.
For GAGTAACGAAAGTTCTC (((.(((....)))))), in data set [1], the folding enthalpy is -91.8 kJ/mol. Also, the Tm in data set [2] was 37.1 °C.
Take GAGTACCGAAAGGTCCTC (((.(((....))).))): the folding enthalpy in data set [1] is -105 kJ/mol. Also, the Tm in data set [2] turned out to be 45.3 °C.
The matching figures for GAGTACCGAAAGGTCTC (((.(((....)))))): -90.4 kJ/mol and 48.7 °C.
In the case of GAGTACGAAAGTAGCCTC ((((((....)))..))), in data set [1], the folding enthalpy was -49.4 kJ/mol. Besides, the Tm in data set [2] came to 27.3 °C.
For the sequence GAGTACGAAAGTAGCTC ((((((....))).))), the folding enthalpy in data set [1] is -97.7 kJ/mol. The Tm in data set [2] is 37.5 °C.
The matching figures for GAGTACGGAAACGTACTC (((((((....))))))): -178 kJ/mol and 64 °C.
GAGTAGAAATACTC (((((....))))): the folding enthalpy in data set [1] is -69.9 kJ/mol. The Tm in data set [2] turned out to be 36.5 °C.
The corresponding values for GAGTAGACGAAAGTCCTC (((..(((....)))))) are -59 kJ/mol and 32.8 °C.
